Experimental data: ChEMBL document CHEMBL1139755, “Synthesis and in vitro antibacterial activity of novel methylamino piperidinyl oxazolidinones” (2007)
≈ marks a conversion by molar mass, not a printed value.

Legend:
Staphylococcus aureus [1] = assay: Antibacterial activity against Staphylococcus aureus ATCC 33591 by broth microdilution method; assay type: functional
Outline: (§1)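 Endpoint is the minimum inhibitory concentration, determined by broth microdilution against a panel of susceptible Gram-positive strains. Values are reported as a range spanning two concentrations (for example 8–16). Values above the top concentration tested are given as >16.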

Bacillus subtilis = assay: Antibacterial activity against Bacillus subtilis ATCC 6633 by broth microdilution method; assay type: functional; outline: as §1
Streptococcus pneumoniae = assay: Antibacterial activity against multidrug-resistant Streptococcus pneumoniae ATCC 700904 by broth microdilution method; assay type: functional
Staphylococcus aureus [2] = assay: Antibacterial activity against methicillin-resistant Staphylococcus aureus ATCC 700699 by broth microdilution method; assay type: functional
Staphylococcus aureus [3] = assay: Antibacterial activity against Staphylococcus aureus ATCC 33592 by broth microdilution method; assay type: functional; outline: as §1
Streptococcus pyogenes = assay: Antibacterial activity against Streptococcus pyogenes ATCC 14289 by broth microdilution method
Staphylococcus aureus [4] = assay: Antibacterial activity against Staphylococcus aureus ATCC 29213 by broth microdilution method; assay type: functional; outline: as §1
[5] = test system: Staphylococcus epidermidis; assay: Antibacterial activity against Staphylococcus epidermidis ATCC 155 by broth microdilution method; assay type: functional; outline: as §1
Enterococcus faecalis [6] = assay: Antibacterial activity against Enterococcus faecalis ATCC 14506 by broth microdilution method; assay type: functional; outline: as §1
Staphylococcus aureus [7] = assay: Antibacterial activity against linezolid-resistant Staphylococcus aureus NRS 119 by broth microdilution method; assay type: functional
Outline: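 Linezolid-resistant S. aureus strain obtained from NARSA; minimum inhibitory concentration found by broth microdilution and reported as a concentration range.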

Enterococcus faecalis [8] = assay: Antibacterial activity against Enterococcus faecalis ATCC 29212 by broth microdilution method; assay type: functional; outline: as §1
Enterococcus faecalis [9] = assay: Antibacterial activity against multidrug resistant Enterococcus faecalis ATCC 700802 by broth microdilution method; assay type: functional
Enterococcus faecium = assay: Antibacterial activity against vancomycin-resistant Enterococcus faecium ATCC 700221 by broth microdilution method; assay type: functional
Staphylococcus aureus [10] = assay: Antibacterial activity against Staphylococcus aureus ATCC 25923 by broth microdilution method; assay type: functional; outline: as §1
[11] = test system: Staphylococcus epidermidis; assay: Antibacterial activity against Staphylococcus epidermidis ATCC 12228 by broth microdilution method; assay type: functional; outline: as §1

Structure (SMILES)	MIC (Staphylococcus aureus [1])	MIC (Bacillus subtilis)	MIC (Streptococcus pneumoniae)	MIC (Staphylococcus aureus [2])	MIC (Staphylococcus aureus [3])	MIC (Streptococcus pyogenes)	MIC (Staphylococcus aureus [4])	MIC [5]	MIC (Enterococcus faecalis [6])	MIC (Staphylococcus aureus [7])	MIC (Enterococcus faecalis [8])	MIC (Enterococcus faecalis [9])	MIC (Enterococcus faecium)	MIC (Staphylococcus aureus [10])	MIC [11]
CC(=O)NC[C@H]1CN(c2ccc(N(C)C3CCN(C(=O)/C=C/c4ccc5c(c4)OCO5)CC3)c(F)c2)C(=O)O1	8 µg/mL (≈ 14.9 µM)	2 µg/mL (≈ 3.71 µM)	> 16 µg/mL	> 16 µg/mL	> 16 µg/mL	> 16 µg/mL	> 16 µg/mL	> 16 µg/mL	> 16 µg/mL	> 16 µg/mL	8 µg/mL (≈ 14.9 µM)	> 16 µg/mL	> 16 µg/mL	> 16 µg/mL	8 µg/mL (≈ 14.9 µM)
CC(=O)NC[C@H]1CN(c2ccc(N(C)C3CCNCC3)c(F)c2)C(=O)O1	> 16 µg/mL	> 16 µg/mL	> 16 µg/mL	> 16 µg/mL	> 16 µg/mL	> 16 µg/mL	> 16 µg/mL	> 16 µg/mL	> 16 µg/mL	> 16 µg/mL	> 16 µg/mL	> 16 µg/mL	> 16 µg/mL	> 16 µg/mL	> 16 µg/mL
CC(=O)NC[C@H]1CN(c2ccc(N(C)C3CCN(C(=O)/C=C/c4ccco4)CC3)c(F)c2)C(=O)O1	> 16 µg/mL	2 µg/mL (≈ 4.13 µM)	> 16 µg/mL	8 µg/mL (≈ 16.5 µM)	> 16 µg/mL	> 16 µg/mL	> 16 µg/mL	> 16 µg/mL	> 16 µg/mL	> 16 µg/mL	> 16 µg/mL	> 16 µg/mL	8 µg/mL (≈ 16.5 µM)	> 16 µg/mL	> 16 µg/mL
CC(=O)NC[C@H]1CN(c2ccc(N(C)C3CCN(C(=O)/C=C/c4ccccc4)CC3)c(F)c2)C(=O)O1	8 µg/mL (≈ 16.2 µM)	2 µg/mL (≈ 4.04 µM)	8 µg/mL (≈ 16.2 µM)	8 µg/mL (≈ 16.2 µM)	4 µg/mL (≈ 8.09 µM)	8 µg/mL (≈ 16.2 µM)	8 µg/mL (≈ 16.2 µM)	4 µg/mL (≈ 8.09 µM)	> 16 µg/mL	> 16 µg/mL	> 16 µg/mL	8 µg/mL (≈ 16.2 µM)	4 µg/mL (≈ 8.09 µM)	8 µg/mL (≈ 16.2 µM)	8 µg/mL (≈ 16.2 µM)
CC(=O)NC[C@H]1CN(c2ccc(N(C)C3CCN(C(=O)/C=C/c4ccc(O)cc4)CC3)c(F)c2)C(=O)O1	8 µg/mL (≈ 15.7 µM)	2 µg/mL (≈ 3.92 µM)	8 µg/mL (≈ 15.7 µM)	4 µg/mL (≈ 7.83 µM)	> 16 µg/mL	8 µg/mL (≈ 15.7 µM)	> 16 µg/mL	8 µg/mL (≈ 15.7 µM)	> 16 µg/mL	> 16 µg/mL	4 µg/mL (≈ 7.83 µM)	8 µg/mL (≈ 15.7 µM)	8 µg/mL (≈ 15.7 µM)	8 µg/mL (≈ 15.7 µM)	8 µg/mL (≈ 15.7 µM)
CC(=O)NC[C@H]1CN(c2ccc(N(C)C3CCN(C(=O)/C=C/c4ccc([N+](=O)[O-])o4)CC3)c(F)c2)C(=O)O1	1 µg/mL (≈ 1.89 µM)	0.5 µg/mL (≈ 0.944 µM)	0.25 µg/mL (≈ 0.472 µM)	1 µg/mL (≈ 1.89 µM)	1 µg/mL (≈ 1.89 µM)	2 µg/mL (≈ 3.78 µM)	2 µg/mL (≈ 3.78 µM)	0.25 µg/mL (≈ 0.472 µM)	4 µg/mL (≈ 7.55 µM)	2 µg/mL (≈ 3.78 µM)	2 µg/mL (≈ 3.78 µM)	8 µg/mL (≈ 15.1 µM)	1 µg/mL (≈ 1.89 µM)	2 µg/mL (≈ 3.78 µM)	1 µg/mL (≈ 1.89 µM)
CC(=O)NC[C@H]1CN(c2ccc(N(C)C3CCN(C(=O)/C=C/c4ccc([N+](=O)[O-])cc4)CC3)c(F)c2)C(=O)O1	> 16 µg/mL	4 µg/mL (≈ 7.41 µM)	> 16 µg/mL	8 µg/mL (≈ 14.8 µM)	> 16 µg/mL	> 16 µg/mL	> 16 µg/mL	8 µg/mL (≈ 14.8 µM)	> 16 µg/mL	> 16 µg/mL	> 16 µg/mL	> 16 µg/mL	> 16 µg/mL	> 16 µg/mL	8 µg/mL (≈ 14.8 µM)
CC(=O)NC[C@H]1CN(c2ccc(N(C)C3CCN(C(=O)/C=C/C4CCCCC4)CC3)c(F)c2)C(=O)O1	> 16 µg/mL	8 µg/mL (≈ 16 µM)	8 µg/mL (≈ 16 µM)	4 µg/mL (≈ 7.99 µM)	8 µg/mL (≈ 16 µM)	> 16 µg/mL	8 µg/mL (≈ 16 µM)	8 µg/mL (≈ 16 µM)	8 µg/mL (≈ 16 µM)	> 16 µg/mL	> 16 µg/mL	8 µg/mL (≈ 16 µM)	8 µg/mL (≈ 16 µM)	8 µg/mL (≈ 16 µM)	> 16 µg/mL
CC(=O)NC[C@H]1CN(c2ccc(N(C)C3CCN(C(=O)/C=C/c4c[nH]c5ccccc45)CC3)c(F)c2)C(=O)O1	8 µg/mL (≈ 15 µM)	2 µg/mL (≈ 3.75 µM)	8 µg/mL (≈ 15 µM)	2 µg/mL (≈ 3.75 µM)	> 16 µg/mL	8 µg/mL (≈ 15 µM)	> 16 µg/mL	4 µg/mL (≈ 7.5 µM)	> 16 µg/mL	> 16 µg/mL	8 µg/mL (≈ 15 µM)	8 µg/mL (≈ 15 µM)	8 µg/mL (≈ 15 µM)	8 µg/mL (≈ 15 µM)	4 µg/mL (≈ 7.5 µM)
CC(=O)NC[C@H]1CN(c2ccc(N(C)C3CCN(C(=O)/C=C/c4ccc(CO)o4)CC3)c(F)c2)C(=O)O1	> 16 µg/mL	> 16 µg/mL	> 16 µg/mL	> 16 µg/mL	> 16 µg/mL	> 16 µg/mL	> 16 µg/mL	> 16 µg/mL	> 16 µg/mL	> 16 µg/mL	> 16 µg/mL	> 16 µg/mL	> 16 µg/mL	> 16 µg/mL	> 16 µg/mL
CC(=O)NC[C@H]1CN(c2ccc(N3CCN(C(=O)CO)CC3)c(F)c2)C(=O)O1 [EPEREZOLID]	1 µg/mL (≈ 2.54 µM)	0.5 µg/mL (≈ 1.27 µM)	0.25 µg/mL (≈ 0.634 µM)	1 µg/mL (≈ 2.54 µM)	–	0.25 µg/mL (≈ 0.634 µM)	2 µg/mL (≈ 5.07 µM)	–	2 µg/mL (≈ 5.07 µM)	> 16 µg/mL	2 µg/mL (≈ 5.07 µM)	1 µg/mL (≈ 2.54 µM)	–	2 µg/mL (≈ 5.07 µM)	2 µg/mL (≈ 5.07 µM)
CC(=O)NC[C@H]1CN(c2ccc(N3CCOCC3)c(F)c2)C(=O)O1 [LINEZOLID]	1 µg/mL (≈ 2.96 µM)	1 µg/mL (≈ 2.96 µM)	–	1 µg/mL (≈ 2.96 µM)	–	0.5 µg/mL (≈ 1.48 µM)	–	1 µg/mL (≈ 2.96 µM)	–	> 16 µg/mL	–	–	–	1 µg/mL (≈ 2.96 µM)	2 µg/mL (≈ 5.93 µM)
CC(=O)NC[C@H]1CN(c2ccc(N3CCN(Cc4ccc([N+](=O)[O-])o4)CC3)c(F)c2)C(=O)O1 [RANBEZOLID]	1 µg/mL (≈ 2.17 µM)	0.25 µg/mL (≈ 0.542 µM)	0.25 µg/mL (≈ 0.542 µM)	0.5 µg/mL (≈ 1.08 µM)	1 µg/mL (≈ 2.17 µM)	2 µg/mL (≈ 4.33 µM)	1 µg/mL (≈ 2.17 µM)	0.25 µg/mL (≈ 0.542 µM)	2 µg/mL (≈ 4.33 µM)	> 16 µg/mL	–	1 µg/mL (≈ 2.17 µM)	2 µg/mL (≈ 4.33 µM)	1 µg/mL (≈ 2.17 µM)	0.5 µg/mL (≈ 1.08 µM)
